pIC50: −log10 of the molar value.

Results on 36 molecules are retold here after ChEMBL document CHEMBL1156610, “Synthesis, biological evaluation, and molecular modeling studies of methylene imidazole substituted biaryls as inhibitors of human 17alpha-hydroxylase-17,20-lyase (CYP17)--part II: Core rigidification and influence of substituents at the methylene bridge” (Bioorg Med Chem, 2008).

Series [1] has as its target T1, Steroid 17-alpha-hydroxylase/17,20 lyase (Homo sapiens, UniProt P05093).
T1 sequence (P05093 whole entry): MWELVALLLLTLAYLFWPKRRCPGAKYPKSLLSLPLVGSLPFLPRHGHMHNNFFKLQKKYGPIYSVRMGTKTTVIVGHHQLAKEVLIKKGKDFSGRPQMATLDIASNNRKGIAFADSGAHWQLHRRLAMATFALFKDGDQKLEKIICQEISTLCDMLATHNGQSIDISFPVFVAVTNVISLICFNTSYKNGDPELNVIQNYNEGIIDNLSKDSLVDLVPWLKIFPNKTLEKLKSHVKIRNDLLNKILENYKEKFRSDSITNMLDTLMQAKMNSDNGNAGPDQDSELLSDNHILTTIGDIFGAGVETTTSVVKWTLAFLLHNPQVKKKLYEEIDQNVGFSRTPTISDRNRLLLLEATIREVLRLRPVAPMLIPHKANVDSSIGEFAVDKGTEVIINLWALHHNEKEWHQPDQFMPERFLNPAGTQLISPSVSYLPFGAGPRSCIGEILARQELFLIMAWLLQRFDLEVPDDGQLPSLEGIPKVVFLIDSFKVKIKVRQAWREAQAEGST
Put plainly: Inhibition of human CYP17 expressed in Escherichia coli coexpressed with cytochrome P450 reductase. A digest of the protocol: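 Enzyme source: 50,000g sediment from homogenized E. coli coexpressing human CYP17 and cytochrome P450 reductase. Substrate progesterone (25 µM as printed), NADPH cofactor.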

The target in another series is CYP3A4 (Homo sapiens, UniProt P08684). Put plainly: Inhibition of hepatic CYP3A4 expressed in insect microsomes at 1 uM. Type of series: ADME, Microsome. In a few lines: (§1)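 Recombinant human enzymes from baculovirus-infected insect cell microsomes, run per supplier protocol. Test concentration 1 µM; values are means of at least three independent tests, standard deviations under 5%.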

Another series has as its target T2, CYP1A2 (Homo sapiens, UniProt P05177).
T2 sequence (P05177 whole entry): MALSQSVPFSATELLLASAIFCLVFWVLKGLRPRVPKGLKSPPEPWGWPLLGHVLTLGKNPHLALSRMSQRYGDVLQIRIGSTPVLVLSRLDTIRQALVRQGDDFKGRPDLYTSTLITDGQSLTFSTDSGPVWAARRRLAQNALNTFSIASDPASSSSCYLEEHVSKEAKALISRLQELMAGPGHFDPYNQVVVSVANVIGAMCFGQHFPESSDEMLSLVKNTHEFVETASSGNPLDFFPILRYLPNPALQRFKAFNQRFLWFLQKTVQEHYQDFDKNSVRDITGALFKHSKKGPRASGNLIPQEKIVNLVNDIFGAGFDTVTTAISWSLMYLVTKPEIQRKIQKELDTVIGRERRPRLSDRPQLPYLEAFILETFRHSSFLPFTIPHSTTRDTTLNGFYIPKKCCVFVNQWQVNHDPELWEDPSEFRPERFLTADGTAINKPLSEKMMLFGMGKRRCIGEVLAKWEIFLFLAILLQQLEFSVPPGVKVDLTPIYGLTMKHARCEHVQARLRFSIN
Put plainly: Inhibition of hepatic CYP1A2 expressed in insect microsomes at 1 uM. Type of series: ADME, Microsome. A digest of the protocol:
as §1

For another series, the target named is CYP2D6 (Homo sapiens, UniProt P10635). Put plainly: Inhibition of hepatic CYP2D6 expressed in insect microsomes at 1 uM. Type of series: ADME, Microsome. In a few lines: as §1
A further series deals with T3, CYP2B6 (Homo sapiens, UniProt P20813).
T3 sequence (P20813 whole entry): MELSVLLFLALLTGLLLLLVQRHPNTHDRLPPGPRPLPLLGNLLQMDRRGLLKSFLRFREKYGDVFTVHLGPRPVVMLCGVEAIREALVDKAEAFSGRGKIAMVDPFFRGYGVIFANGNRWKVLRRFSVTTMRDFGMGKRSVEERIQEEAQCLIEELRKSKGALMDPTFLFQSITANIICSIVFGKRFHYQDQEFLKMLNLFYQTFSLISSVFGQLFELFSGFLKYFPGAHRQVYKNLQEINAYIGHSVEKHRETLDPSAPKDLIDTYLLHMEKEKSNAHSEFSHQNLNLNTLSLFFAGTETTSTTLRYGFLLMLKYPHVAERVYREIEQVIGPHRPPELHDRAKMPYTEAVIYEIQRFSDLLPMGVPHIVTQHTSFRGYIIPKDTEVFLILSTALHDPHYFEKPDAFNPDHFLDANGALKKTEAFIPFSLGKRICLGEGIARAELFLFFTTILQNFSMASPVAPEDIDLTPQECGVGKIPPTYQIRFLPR
Put plainly: Inhibition of hepatic CYP2B6 expressed in insect microsomes at 1 uM. Format: ADME, Microsome. A digest of the protocol:
as §1

The next series deals with T4, CYP11B1 (Homo sapiens, UniProt P15538).
T4 sequence (P15538 whole entry): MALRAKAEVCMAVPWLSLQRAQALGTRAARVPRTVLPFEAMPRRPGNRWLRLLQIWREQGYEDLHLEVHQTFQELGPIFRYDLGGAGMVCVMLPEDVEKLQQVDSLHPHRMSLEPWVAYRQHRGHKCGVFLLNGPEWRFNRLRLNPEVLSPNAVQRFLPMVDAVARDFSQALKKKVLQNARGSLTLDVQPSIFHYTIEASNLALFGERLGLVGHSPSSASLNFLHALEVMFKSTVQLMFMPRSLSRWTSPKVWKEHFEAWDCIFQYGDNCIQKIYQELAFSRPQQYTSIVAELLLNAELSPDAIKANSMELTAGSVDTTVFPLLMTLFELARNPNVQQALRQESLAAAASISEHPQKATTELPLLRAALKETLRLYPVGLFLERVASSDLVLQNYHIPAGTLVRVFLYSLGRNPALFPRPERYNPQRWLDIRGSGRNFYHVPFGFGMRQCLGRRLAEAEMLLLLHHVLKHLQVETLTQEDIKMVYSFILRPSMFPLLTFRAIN
Kind of series: Inhibition of human CYP11B1 at 0.2 uM using [4-14C]-11-dexycorticosterone as a substrate. Particulars: probe [4-14C]-11-dexycorticosterone. A digest of the protocol: (§2)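 V79MZh cells expressing human CYP11B1 or CYP11B2, incubated with [4-14C]-11-deoxycorticosterone as substrate; inhibitors tested at 0.2 µM.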

Another series has as its target T5, CYP11B2 (Homo sapiens, UniProt P19099).
T5 sequence (P19099 whole entry): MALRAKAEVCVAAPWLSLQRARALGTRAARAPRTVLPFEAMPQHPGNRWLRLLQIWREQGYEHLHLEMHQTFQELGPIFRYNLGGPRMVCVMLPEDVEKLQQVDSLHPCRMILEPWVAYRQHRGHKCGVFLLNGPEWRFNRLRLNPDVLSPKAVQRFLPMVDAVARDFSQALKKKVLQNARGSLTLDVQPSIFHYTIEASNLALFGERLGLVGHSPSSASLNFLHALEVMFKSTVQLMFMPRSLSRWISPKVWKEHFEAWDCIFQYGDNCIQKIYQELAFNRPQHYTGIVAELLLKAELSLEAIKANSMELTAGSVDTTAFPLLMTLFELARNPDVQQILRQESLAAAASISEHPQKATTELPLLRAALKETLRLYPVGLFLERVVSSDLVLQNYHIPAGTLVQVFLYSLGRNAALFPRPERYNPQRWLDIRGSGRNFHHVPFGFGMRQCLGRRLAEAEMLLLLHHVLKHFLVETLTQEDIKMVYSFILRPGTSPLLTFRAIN
Kind of series: Inhibition of human CYP11B2 at 0.2 uM using [4-14C]-11-dexycorticosterone as a substrate. Particulars: probe [4-14C]-11-dexycorticosterone. In a few lines: as §2

CYP3A4, sequence (P08684 whole entry): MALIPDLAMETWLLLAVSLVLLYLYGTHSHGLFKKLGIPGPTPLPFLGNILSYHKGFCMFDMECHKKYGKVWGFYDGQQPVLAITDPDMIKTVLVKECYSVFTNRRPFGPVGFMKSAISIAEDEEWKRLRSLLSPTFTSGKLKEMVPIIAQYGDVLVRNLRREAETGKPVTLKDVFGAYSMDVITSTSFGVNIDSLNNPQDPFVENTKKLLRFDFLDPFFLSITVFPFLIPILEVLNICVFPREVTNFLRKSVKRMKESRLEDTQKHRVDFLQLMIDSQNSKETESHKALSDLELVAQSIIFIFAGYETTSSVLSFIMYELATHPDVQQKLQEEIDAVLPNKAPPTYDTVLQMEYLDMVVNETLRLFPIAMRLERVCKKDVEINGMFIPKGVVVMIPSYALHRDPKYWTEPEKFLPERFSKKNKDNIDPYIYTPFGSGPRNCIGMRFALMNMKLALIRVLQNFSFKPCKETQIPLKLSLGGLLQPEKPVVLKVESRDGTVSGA
CYP2D6, sequence (P10635 whole entry): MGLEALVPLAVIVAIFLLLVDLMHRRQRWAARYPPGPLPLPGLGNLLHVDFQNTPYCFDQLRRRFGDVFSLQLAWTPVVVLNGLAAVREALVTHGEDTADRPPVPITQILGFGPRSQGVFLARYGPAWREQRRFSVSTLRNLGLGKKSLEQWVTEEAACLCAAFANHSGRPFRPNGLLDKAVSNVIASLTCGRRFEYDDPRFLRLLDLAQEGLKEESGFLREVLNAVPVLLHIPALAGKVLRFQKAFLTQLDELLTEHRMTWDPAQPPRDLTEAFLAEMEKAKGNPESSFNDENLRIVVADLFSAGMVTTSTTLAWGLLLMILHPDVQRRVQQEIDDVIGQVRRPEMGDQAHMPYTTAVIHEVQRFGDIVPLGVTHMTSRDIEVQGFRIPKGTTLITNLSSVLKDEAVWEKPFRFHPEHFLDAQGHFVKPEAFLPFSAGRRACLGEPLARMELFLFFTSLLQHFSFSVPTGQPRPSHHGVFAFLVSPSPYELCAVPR

In general, pIC50 refers to the negative decadic logarithm of the IC50, by convention in mol/L. Lower therefore signals a large IC50. For the molecule `CCC(c1ccc(-c2ccc(C#N)cc2)cc1)n1ccnc1` (stereo not given), the negative-log IC50 (pIC50) in series [1] is less than 5.30.

The molecule `C=CC(c1ccc(-c2ccccc2)cc1)n1ccnc1` (stereo not given) had a pIC50 in series [1] of 5.85. The same measure, in the same setting: then `CC(c1ccc(-c2ccc(F)cc2)cc1)n1ccnc1` (stereo not given), with 5.96; and `CCCC(c1ccc(-c2ccccc2)cc1)n1ccnc1` (stereo not given), with 6.24. As usually defined, the inhibition is how much of the control response was suppressed. Molecule `CC(c1ccc2c(c1)[nH]c1cc(F)ccc12)n1ccnc1` (stereo not given) gave a negative-log IC50 (pIC50) in series [1] of 6.93. Moreover, testing at 1 µM on CYP3A4 gave an inhibition of 75%.

The molecule `CCc1ccc(-c2ccc(C(CC)n3ccnc3)cc2)cc1` (stereo not given) gave a pIC50 in series [1] of 5.70.

`CCC(c1ccc(-c2ccc(N(CC)CC)cc2)cc1)n1ccnc1` (stereo not given) gave a pIC50 in series [1] of less than 5.30. The same measure, in the same setting: then `CC(C)C(c1ccc(-c2ccccc2)cc1)n1ccnc1` (stereo not given), with 6.51; and `CC(c1ccc(-c2ccccc2)cc1)n1ccnc1` (stereo not given), with 6.04.

`CCC(c1ccc(-c2ccccc2)cc1)n1ccnc1` (stereo not given) had a pIC50 in series [1] of 6.35. Same read-out and setting: then `CC(C)CC(c1ccc(-c2ccccc2)cc1)n1ccnc1` (stereo not given), with 5.68; and `CC(C)(C)C(c1ccc(-c2ccccc2)cc1)n1ccnc1` (stereo not given), with 6.34; and `CCCCC(c1ccc(-c2ccccc2)cc1)n1ccnc1` (stereo not given), with 6.52. On the same count and under the same terms, then `c1ccc(-c2ccc(C(c3ccc(-c4ccccc4)cc3)n3ccnc3)cc2)cc1`, with 5.64; and `CCC(c1ccc(-c2ccc(SC)cc2)cc1)n1ccnc1` (stereo not given), with 5.51; and `CCC(c1ccc(-c2ccc(C)cc2)cc1)n1ccnc1` (stereo not given), with less than 5.30. `CC(c1ccc2c(c1)[nH]c1ccccc12)n1ccnc1` (stereo not given) showed a pIC50 in series [1] of 6.55. The inhibition at 1 µM against CYP1A2 stood at 99%; on CYP3A4, 88%.

The molecule `Fc1ccc(-c2ccc(C(CCCl)n3ccnc3)cc2)cc1` (stereo not given) showed a negative-log IC50 (pIC50) in series [1] of 6.12. For the same molecule, the inhibition at 1 µM at CYP1A2 was 96%; against CYP3A4, 86%; against CYP2D6 it was 32%; against CYP2B6, 34%. For the molecule `C=CC(c1ccc(-c2ccc(F)cc2)cc1)n1ccnc1` (stereo not given), in series [1], the pIC50 is less than 5.30.

Regarding `CCC(c1ccc(-c2ccc(N3CCOCC3)cc2)cc1)n1ccnc1` (stereo not given), in series [1], the pIC50 is 5.66.

Consider `CCC(c1ccc(-c2ccc(NC(=O)OC(C)(C)C)cc2)cc1)n1ccnc1` (stereo not given), for which the negative-log IC50 (pIC50) in series [1] is 5.77. The inhibition at 1 µM on CYP3A4 was found to be 52%. `CCC(c1ccc(-c2ccc(O)cc2)cc1)n1ccnc1` (stereo not given) had a pIC50 in series [1] of 6.43.

Take `CCC(CC)(c1ccc(-c2ccc(F)cc2)cc1)n1ccnc1`: in series [1], the negative logarithm of the IC50 (pIC50) was 5.89. In addition, the inhibition at 1 µM on CYP1A2 is 51%; at CYP3A4 it was 95%. In the case of `CC(c1ccc2c(c1)Cc1cc(F)ccc1-2)n1ccnc1` (stereo not given), the negative-log IC50 (pIC50) in series [1] was 6.77. The same measure, in the same setting: then `c1ccc2c(c1)Cc1cc(Cn3ccnc3)ccc1-2`, with 6.41; and `CC(C)(c1ccc(-c2ccc(F)cc2)cc1)n1ccnc1`, with 5.42. On the same count and under the same terms, then `CCC(c1ccc(-c2ccc(N(C)C)cc2)cc1)n1ccnc1` (stereo not given), with less than 5.30. `FC(F)(F)c1ccc(-c2ccc(Cn3ccnc3)cc2)cc1` showed a negative logarithm of the IC50 (pIC50) in series [1] of less than 5.30.

For `CC(c1ccc2c(c1)Cc1cc(O)ccc1-2)n1ccnc1` (stereo not given), the inhibition at 0.2 µM against CYP11B1 worked out at 96%; against CYP11B2, 98%. The molecule further had a pIC50 in series [1] of 7.00. For the same molecule, the inhibition at 1 µM on CYP1A2 was 93%; against CYP3A4 it was 89%. `OCCC(c1ccc(-c2ccc(F)cc2)cc1)n1ccnc1` (stereo not given) gave a negative-log IC50 (pIC50) in series [1] of less than 5.30. On the same count and under the same terms, then `CCC(c1ccc(-c2ccc(OC(F)(F)F)cc2)cc1)n1ccnc1` (stereo not given), with less than 5.30; and `c1ccc(-c2ccc(C(C3CCCCC3)n3ccnc3)cc2)cc1` (stereo not given), with 5.98; and `c1ccc(CC(c2ccc(-c3ccccc3)cc2)n2ccnc2)cc1` (stereo not given), with 6.11. As to `CCC(c1ccc(-c2ccc(NC(C)=O)cc2)cc1)n1ccnc1` (stereo not given), in series [1], the negative-log IC50 (pIC50) was less than 5.30. Consider `C[C@]12CC[C@H](O)CC1=CC[C@@H]1[C@@H]2CC[C@]2(C)C(c3cccnc3)=CC[C@@H]12` [ABIRATERONE], for which the inhibition at 1 µM on CYP3A4 is 27%.

In turn, `c1ccc(-c2ccc(C(c3ccccc3)n3ccnc3)cc2)cc1` (stereo not given) [BIFONAZOLE] showed a pIC50 in series [1] of 6.10.
